In ChEMBL document CHEMBL3351932, “Discovery of BI 207524, an indole diamide NS5B thumb pocket 1 inhibitor with improved potency for the potential treatment of chronic hepatitis C virus infection” (J Med Chem, 2014):
Values belong to the molecule of their own block, whether it stands above or below them.

Tests used:
[1] = Permeability across apical at pH6 to basolateral side at pH 7.4 in human Caco2 cells; assay type: ADME, cell-based; settings: Caco-2, pH 6, read-out: permeability
In short: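 Caco-2 monolayer permeability measured apical to basolateral, apical side at pH 6.0 and basolateral at pH 7.4.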

[2] = Plasma protein binding in human; assay type: ADME, cell-free; settings: read-out: PPB (converted)
[3] = Cytotoxicity against human HuH7 cells assessed as cell viability by MTT assay; assay type: cell-based; settings: Huh-7 cells, read-out: TC50 (the source's name)
Cytochrome P450 1A2 = molecular target: T1, Cytochrome P450 1A2 (Homo sapiens, UniProt P05177); test: Inhibition of CYP1A2 (unknown origin); assay type: ADME
T1 sequence (P05177 whole entry): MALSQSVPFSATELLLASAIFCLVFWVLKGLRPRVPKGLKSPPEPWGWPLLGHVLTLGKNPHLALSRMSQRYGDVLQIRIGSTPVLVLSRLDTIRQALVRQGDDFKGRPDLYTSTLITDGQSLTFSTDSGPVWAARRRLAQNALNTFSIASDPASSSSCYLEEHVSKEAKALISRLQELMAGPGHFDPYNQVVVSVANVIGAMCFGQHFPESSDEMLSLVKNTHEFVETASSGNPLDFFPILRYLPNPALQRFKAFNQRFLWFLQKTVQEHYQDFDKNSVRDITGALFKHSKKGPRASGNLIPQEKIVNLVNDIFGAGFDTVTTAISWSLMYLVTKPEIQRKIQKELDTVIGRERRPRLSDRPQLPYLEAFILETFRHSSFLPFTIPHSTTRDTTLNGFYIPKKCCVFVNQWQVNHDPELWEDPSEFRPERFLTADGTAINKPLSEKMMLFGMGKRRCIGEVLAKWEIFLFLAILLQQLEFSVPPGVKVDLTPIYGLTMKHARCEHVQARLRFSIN

[4] = Oral bioavailability in monkey at 10 mg/kg; assay type: ADME, organism-based, Macaca mulatta; settings: rhesus monkey, in vivo
In short: (§1)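 Single-compound oral PK after overnight fast; 10 mg/kg given as suspension in 0.5% methylcellulose and 0.3% Tween-80, with or without 1% NMP as added solubilizer; N=3 per dose and route. Plasma kept on ice, centrifuged at 4°C, stored near -20°C, extracted by solid phase, quantified by HPLC-UV or LC/MS against blank-plasma standards (LOQ 7 ng/mL); non-compartmental analysis.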

Cytochrome P450 2C9 = Cytochrome P450 2C9 (Homo sapiens, UniProt P11712); test: Inhibition of CYP2C9 (unknown origin); assay type: ADME
[5] = Lipophilicity, log D of the compound at pH 7.4; assay type: physicochemical; settings: buffer
[6] = Inhibition of recombinant Hepatitis C virus genotype 1b Con1 NS5B RNA dependent RNA polymerase delta21; parameters: species or system Hepatitis C virus subtype 1b
In short: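 Biochemical polymerase assay with C-terminally truncated genotype 1b NS5B∆21; IC50 taken as mean of duplicates.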

Hepatitis C virus [7] = test: Antiviral activity against Hepatitis C virus genotype 1b assessed as shift in EC50 by cell-based replicon assay in presence of 40% human serum; assay type: functional, Hepacivirus hominis
[8] = Dissociation constant, pKa of the compound; assay type: physicochemical
In short: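 pKa derived from pH titration curves.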

Cytochrome P450 2D6 = Cytochrome P450 2D6 (Homo sapiens, UniProt P10635); test: Inhibition of CYP2D6 (unknown origin); assay type: ADME
[9] = AUC in rat at 10 mg/kg, po; assay type: ADME, organism-based; parameters: dose 10 mg/kg, route oral; settings: plasma; in short: as §1
[10] = Inhibition of HCV full-length NS5B polymerase; parameters: species or system Hepacivirus hominis
In short: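 Polymerase inhibition with full-length NS5B enzyme in a biochemical assay; IC50 averaged from duplicate measurements, at least two determinations.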

[11] = Mean residence time in monkey at 10 mg/kg, po; assay type: ADME, organism-based, Macaca mulatta; parameters: dose 10 mg/kg, route oral; settings: rhesus monkey, in vivo; in short: as §1
[12] = Oral bioavailability in dog at 10 mg/kg; assay type: ADME, organism-based, Canis lupus familiaris; settings: in vivo; in short: as §1
Salmonella typhimurium = test: Mutagenic activity in Salmonella typhimurium by Ames test; assay type: toxicity, organism-based; settings: salmonella enterica subsp. enterica serovar typhimurium
In short: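 Ames test run with and without metabolic activation at doses up to maximum solubility.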

[13] = molecular target: Voltage-gated inwardly rectifying potassium channel KCNH2 (Homo sapiens, UniProt Q12809); test: Inhibition of human ERG channel at 0.8 uM
[14] = AUC in monkey at 10 mg/kg, po; assay type: ADME, organism-based, Macaca mulatta; parameters: dose 10 mg/kg, route oral; settings: rhesus monkey, plasma; in short: as §1
[15] = Half life in dog at 2 mg/kg, iv; assay type: ADME, organism-based, Canis lupus familiaris; parameters: dose 2 mg/kg, route intravenous; settings: in vivo
In short: (§2)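 Fasted animals dosed IV by bolus at 2 mg/kg in 70% PEG-400:30% water; N=3 per dose and route. Plasma separated at 4°C, stored near -20°C, solid-phase extracted, assayed by HPLC-UV or LC/MS with blank-plasma calibration (r2 > 0.99, LOQ 7 ng/mL); parameters from non-compartmental analysis.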

[16] = Volume of distribution at steady state in rat at 2 mg/kg, iv; assay type: ADME, organism-based; parameters: dose 2 mg/kg, route intravenous; settings: in vivo, read-out: Vdss; in short: as §2
[17] = Clearance in dog at 2 mg/kg, iv; assay type: ADME, organism-based, Canis lupus familiaris; parameters: dose 2 mg/kg, route intravenous; settings: in vivo; in short: as §2
[18] = Inhibition of Hepatitis C virus genotype 1b Con1 NS5B RNA dependent RNA polymerase activity using Bright-Glo luciferase substrate by cell-based 1b luciferase reporter assay; parameters: species or system Hepatitis C virus (isolate Con1)
In short: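 Cell-based genotype 1b luciferase reporter replicon assay; EC50 determined in duplicate, values averaged over at least two determinations.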

[19] = Permeability across apical to basolateral side in human Caco2 cells; assay type: ADME, cell-based; settings: Caco-2, read-out: permeability
Hepatitis C virus [20] = test: Antiviral activity against Hepatitis C virus genotype 1a by cell-based replicon assay; assay type: functional, Hepacivirus hominis; settings: subtype 1a
[21] = Half life in human liver microsomes; assay type: ADME
Rhesus monkey [22] = test: Clearance in monkey at 2 mg/kg, iv; assay type: ADME, organism-based, Macaca mulatta; parameters: dose 2 mg/kg, route intravenous; settings: in vivo; in short: as §2
[23] = Volume of distribution at steady state in dog at 2 mg/kg, iv; assay type: ADME, organism-based, Canis lupus familiaris; parameters: dose 2 mg/kg, route intravenous; settings: in vivo, read-out: Vdss; in short: as §2
[24] = Cmax in dog at 10 mg/kg, po; assay type: ADME, organism-based, Canis lupus familiaris; parameters: dose 10 mg/kg, route oral; settings: in vivo; in short: as §1
[25] = Ratio of drug level in rat liver to plasma after 6 hrs; assay type: ADME, cell-free
[26] = Cmax in monkey at 10 mg/kg, po; assay type: ADME, organism-based, Macaca mulatta; parameters: dose 10 mg/kg, route oral; settings: rhesus monkey, in vivo; in short: as §1
[27] = Half life in rat at 2 mg/kg, iv; assay type: ADME, organism-based; parameters: dose 2 mg/kg, route intravenous; settings: in vivo; in short: as §2
[28] = Mean residence time in dog at 10 mg/kg, po; assay type: ADME, organism-based, Canis lupus familiaris; parameters: dose 10 mg/kg, route oral; settings: in vivo; in short: as §1
[29] = AUC in dog at 10 mg/kg, po; assay type: ADME, organism-based, Canis lupus familiaris; parameters: dose 10 mg/kg, route oral; settings: plasma; in short: as §1
[30] = Oral bioavailability in rat at 10 mg/kg; assay type: ADME, organism-based; settings: in vivo; in short: as §1
Rhesus monkey [31] = test: Volume of distribution at steady state in monkey at 2 mg/kg, iv; assay type: ADME, organism-based, Macaca mulatta; parameters: dose 2 mg/kg, route intravenous; settings: in vivo; in short: as §2
Canis familiaris = test: Cardiotoxicity in dog assessed as electrocardiographic parameters up to 200 mg/kg; assay type: toxicity, organism-based, Canis lupus familiaris; parameters: dose 200 mg/kg; settings: in vivo
[32] = Half life in rat liver microsomes; assay type: ADME
[33] = Clearance in rat at 2 mg/kg, iv; assay type: ADME, organism-based; parameters: dose 2 mg/kg, route intravenous; settings: in vivo; in short: as §2
Cytochrome P450 2C19 = Cytochrome P450 2C19 (Homo sapiens, UniProt P33261); test: Inhibition of CYP2C19 (unknown origin); assay type: ADME
[34] = Mean residence time in rat at 10 mg/kg, po; assay type: ADME, organism-based; parameters: dose 10 mg/kg, route oral; settings: in vivo; in short: as §1
[35] = Plasma concentration in rat at 4 mg/kg, po cassette dosing after 2 hrs; assay type: ADME, organism-based; parameters: dose 4 mg/kg, route oral
In short: (§3)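 Cassette screen: mixture of 4 compounds, each at 4 mg/kg, dosed orally to 2 rats; plasma sampled at 1 h and 2 h, solid-phase extracted and quantified by HPLC-UV or LC/MS against calibration standards in blank plasma (LOQ 7 ng/mL).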

Hepatitis C virus [36] = test: Antiviral activity against Hepatitis C virus genotype 1b by cell-based replicon assay; assay type: functional, Hepacivirus hominis
[37] = Cardiotoxicity in guinea pig papillary muscles assessed as action potential duration at 90% repolarization
[38] = Inhibition of calf thymus DNA-dependent RNA polymerase; parameters: species or system Bos taurus
Rhesus monkey [39] = test: Half life in monkey at 2 mg/kg, iv; assay type: ADME, organism-based, Macaca mulatta; parameters: dose 2 mg/kg, route intravenous; settings: in vivo; in short: as §2
[40] = Cmax in rat at 10 mg/kg, po; assay type: ADME, organism-based; parameters: dose 10 mg/kg, route oral; settings: in vivo; in short: as §1
Cytochrome P450 3A4 = Cytochrome P450 3A4 (Homo sapiens, UniProt P08684); test: Inhibition of CYP3A4 (unknown origin); assay type: ADME
[41] = Plasma concentration in rat at 4 mg/kg, po cassette dosing after 1 hr; assay type: ADME, organism-based; parameters: dose 4 mg/kg, route oral; in short: as §3

Sequence of Cytochrome P450 2C9 (P11712 whole entry): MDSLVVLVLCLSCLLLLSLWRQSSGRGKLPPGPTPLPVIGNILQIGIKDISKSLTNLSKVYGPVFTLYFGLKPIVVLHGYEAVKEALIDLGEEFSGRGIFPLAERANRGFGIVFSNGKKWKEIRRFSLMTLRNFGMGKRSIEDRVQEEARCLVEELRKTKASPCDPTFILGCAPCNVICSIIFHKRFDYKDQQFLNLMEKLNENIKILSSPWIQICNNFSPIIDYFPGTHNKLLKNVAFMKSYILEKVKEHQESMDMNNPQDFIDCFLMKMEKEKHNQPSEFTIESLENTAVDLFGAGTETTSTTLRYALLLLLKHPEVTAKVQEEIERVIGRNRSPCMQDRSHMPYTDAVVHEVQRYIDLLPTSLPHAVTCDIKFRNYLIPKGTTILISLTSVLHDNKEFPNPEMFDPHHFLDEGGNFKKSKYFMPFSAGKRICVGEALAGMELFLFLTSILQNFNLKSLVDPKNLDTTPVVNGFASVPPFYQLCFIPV
Sequence of Cytochrome P450 2D6 (P10635 whole entry): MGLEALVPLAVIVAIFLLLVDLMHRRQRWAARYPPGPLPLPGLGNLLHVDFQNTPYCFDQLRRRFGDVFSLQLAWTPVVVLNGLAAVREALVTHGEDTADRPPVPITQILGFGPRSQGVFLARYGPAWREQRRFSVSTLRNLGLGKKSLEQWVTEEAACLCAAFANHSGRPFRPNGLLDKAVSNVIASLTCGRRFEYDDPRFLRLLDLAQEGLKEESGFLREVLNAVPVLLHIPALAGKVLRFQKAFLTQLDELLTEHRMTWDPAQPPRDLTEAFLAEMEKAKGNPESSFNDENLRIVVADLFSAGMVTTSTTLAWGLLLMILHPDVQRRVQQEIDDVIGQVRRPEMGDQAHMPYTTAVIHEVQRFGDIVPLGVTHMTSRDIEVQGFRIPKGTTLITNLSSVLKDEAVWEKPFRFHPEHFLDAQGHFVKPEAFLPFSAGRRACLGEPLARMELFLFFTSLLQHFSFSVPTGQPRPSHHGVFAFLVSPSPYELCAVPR
Sequence of Cytochrome P450 2C19 (P33261 whole entry): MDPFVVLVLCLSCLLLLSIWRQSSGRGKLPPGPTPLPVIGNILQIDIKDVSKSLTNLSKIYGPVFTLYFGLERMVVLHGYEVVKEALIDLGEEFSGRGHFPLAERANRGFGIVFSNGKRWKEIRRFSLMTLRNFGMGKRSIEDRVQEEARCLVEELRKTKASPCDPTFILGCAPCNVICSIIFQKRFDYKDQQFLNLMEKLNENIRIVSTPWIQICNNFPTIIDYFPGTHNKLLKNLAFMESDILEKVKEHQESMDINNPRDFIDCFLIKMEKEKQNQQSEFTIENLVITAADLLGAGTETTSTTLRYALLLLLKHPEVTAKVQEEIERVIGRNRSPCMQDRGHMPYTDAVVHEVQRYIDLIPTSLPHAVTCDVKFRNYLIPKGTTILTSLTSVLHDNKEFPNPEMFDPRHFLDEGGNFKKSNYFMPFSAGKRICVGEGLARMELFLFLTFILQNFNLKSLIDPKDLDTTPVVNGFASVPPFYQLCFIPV
Sequence of Voltage-gated inwardly rectifying potassium channel KCNH2 (Q12809 whole entry): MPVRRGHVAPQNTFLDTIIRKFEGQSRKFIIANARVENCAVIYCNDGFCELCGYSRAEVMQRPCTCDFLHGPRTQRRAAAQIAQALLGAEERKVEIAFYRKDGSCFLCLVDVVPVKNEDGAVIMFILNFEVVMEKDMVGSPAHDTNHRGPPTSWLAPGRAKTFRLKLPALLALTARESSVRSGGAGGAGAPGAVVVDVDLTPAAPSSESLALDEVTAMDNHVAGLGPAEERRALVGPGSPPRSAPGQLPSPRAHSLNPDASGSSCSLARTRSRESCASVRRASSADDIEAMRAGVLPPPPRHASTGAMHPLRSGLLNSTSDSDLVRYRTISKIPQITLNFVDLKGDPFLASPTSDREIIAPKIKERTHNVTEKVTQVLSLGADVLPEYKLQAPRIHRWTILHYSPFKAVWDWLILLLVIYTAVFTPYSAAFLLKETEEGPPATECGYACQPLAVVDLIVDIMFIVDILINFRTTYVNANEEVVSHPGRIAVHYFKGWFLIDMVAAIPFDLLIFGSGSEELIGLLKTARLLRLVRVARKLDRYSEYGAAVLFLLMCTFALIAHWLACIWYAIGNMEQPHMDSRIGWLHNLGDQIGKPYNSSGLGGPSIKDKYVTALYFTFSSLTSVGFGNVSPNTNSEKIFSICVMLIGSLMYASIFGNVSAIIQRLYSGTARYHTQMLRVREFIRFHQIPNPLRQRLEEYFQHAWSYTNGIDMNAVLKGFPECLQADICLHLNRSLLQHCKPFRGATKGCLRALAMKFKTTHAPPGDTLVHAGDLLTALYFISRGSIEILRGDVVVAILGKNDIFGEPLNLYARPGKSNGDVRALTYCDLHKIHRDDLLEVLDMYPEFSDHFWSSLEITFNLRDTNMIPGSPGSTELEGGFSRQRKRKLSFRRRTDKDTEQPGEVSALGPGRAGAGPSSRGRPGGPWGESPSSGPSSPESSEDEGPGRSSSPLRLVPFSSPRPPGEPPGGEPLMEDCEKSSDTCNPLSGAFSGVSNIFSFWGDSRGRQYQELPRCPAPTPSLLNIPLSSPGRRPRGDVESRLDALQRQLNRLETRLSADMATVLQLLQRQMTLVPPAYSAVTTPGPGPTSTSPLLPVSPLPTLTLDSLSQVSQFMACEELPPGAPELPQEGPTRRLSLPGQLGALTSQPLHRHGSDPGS
Sequence of Cytochrome P450 3A4 (P08684 whole entry): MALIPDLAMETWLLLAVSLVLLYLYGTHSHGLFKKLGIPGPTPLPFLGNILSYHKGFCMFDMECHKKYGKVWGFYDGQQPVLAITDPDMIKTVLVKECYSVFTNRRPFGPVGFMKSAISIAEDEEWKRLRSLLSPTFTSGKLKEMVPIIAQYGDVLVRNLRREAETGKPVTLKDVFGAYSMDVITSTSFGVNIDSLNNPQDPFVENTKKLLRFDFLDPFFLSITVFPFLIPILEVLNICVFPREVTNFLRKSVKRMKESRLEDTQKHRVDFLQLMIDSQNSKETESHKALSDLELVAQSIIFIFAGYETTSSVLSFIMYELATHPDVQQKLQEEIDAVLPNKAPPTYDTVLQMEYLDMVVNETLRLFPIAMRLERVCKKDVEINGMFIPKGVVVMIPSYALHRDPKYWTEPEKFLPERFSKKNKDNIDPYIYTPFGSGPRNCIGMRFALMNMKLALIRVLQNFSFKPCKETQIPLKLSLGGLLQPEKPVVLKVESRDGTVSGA

Compound: Cn1c(-c2ccccn2)c(C2CCCC2)c2ccc(C(=O)NC3(C(=O)Nc4ccc(/C=C/C(=O)O)cc4)CCC3)cc21 [BILB-1941]
Papp A→B [1]: 11 ×10⁻⁶ cm/s | fraction unbound [2]: 0.008 | CC50 [3]: 93 µM | IC50 (Cytochrome P450 1A2): 13 µM | bioavailability [4]: 70% | IC50 (Cytochrome P450 2C9): 3.5 µM | logD [5]: 3.3 | IC50 [6]: 67 nM | fold change (FC) (Hepatitis C virus [7]): 3 | pKa [8]: 4.5 | IC50 (Cytochrome P450 2D6): > 30 µM | AUC [9]: 23 µM·h | IC50 [10]: 60 nM

Papp A→B [1]: 13 ×10⁻⁶ cm/s | MRT [11]: 6.1 h | fraction unbound [2]: 0.004 | IC50 (Cytochrome P450 1A2): > 30 µM | bioavailability [12]: 29% | AUC [14]: 53 µM·h | half-life [15]: 270 min | Vd [16]: 0.38 L/kg | clearance [17]: 1 mL/min/kg | bioavailability [4]: 72% | EC50 [18]: 13 nM | Papp A→B [19]: 13 ×10⁻⁶ cm/s | EC50 (Hepatitis C virus [20]): 29 nM | IC50 (Cytochrome P450 2C9): 13.5 µM | half-life [21]: 102 min | CL (Rhesus monkey [22]): 3.6 mL/kg/min | Vd [23]: 0.38 L/kg | logD [5]: 4.1 | IC50 [6]: 84 nM | pKa [8]: 6.5 | Cmax [24]: 8.1 µM | Kp at 6 h [25]: 5 | IC50 (Cytochrome P450 2D6): > 30 µM | Cmax [26]: 9.6 µM | half-life [27]: 144 min | MRT [28]: 8 h | AUC [29]: 76 µM·h | bioavailability [30]: 19% | Vdss (Rhesus monkey [31]): 0.6 L/kg | half-life [32]: 104 min | AUC [9]: 19 µM·h | clearance [33]: 2.6 mL/min/kg | IC50 (Cytochrome P450 2C19): > 30 µM | MRT [34]: 3.6 h | concentration at 2 h [35]: 2300 nM | EC50 (Hepatitis C virus [36]): 11 nM | IC50 [38]: 70 µM | t1/2 (Rhesus monkey [39]): 3 h | IC50 [10]: 110 nM | Cmax [40]: 6.3 µM | IC50 (Cytochrome P450 3A4): > 30 µM | concentration at 1 h [41]: 3.4 µM
Compound: CCOc1cc(NC(=O)C2(NC(=O)c3ccc4c(C5CCCC5)c(-c5ncc(Cl)cn5)n(C)c4c3)CCC2)ccc1/C=C/C(=O)O
CC50 [3]: 38 µM | Activity (Salmonella typhimurium): Non-toxic | inhibition (INH) [13]: Not Active | fold change (FC) (Hepatitis C virus [7]): 3.8 | Activity (Canis familiaris): Non-toxic | Activity [37]: Non-toxic
